Here are results for one compound from ChEMBL document CHEMBL3217692, “Synthesis and cytotoxicity evaluation of novel pyrido[3,4-d]pyrimidine derivatives as potential anticancer agents” (2012).

The nature of the experiment: Cytotoxicity against human HCT15 cells assessed as cell growth at 10 uM after 48 hrs by sulforhodamine B assay relative to control. Format: functional. Particulars: HCT-15, 48 h, read-out: Activity. The essentials:
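Adherent cells were grown in RPMI 1640 with 5% FBS and 2 mM L-glutamine, seeded at 5000–40 000 cells/well by doubling time, and held 24 h at 37 °C, 5% CO2 before drug. Time-zero plates were TCA-fixed. Compound in DMSO, single dose 10 μM, 48 h. Cells were fixed with cold TCA (final 10%, 60 min, 4 °C) and stained with 0.4% SRB. Bound dye was dissolved in 10 mM Tris base and read at 515 nm. Percent growth was derived from time-zero, control and treated absorbances.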
On the technique in general: The SRB assay estimates cell density from bound dye.

As to `COc1nccc2c(-c3cccc(F)c3)nc(N)nc12`, the growth at 10 µM came out at 95%.
